Assay results of several laboratories.
Each line is one published result; the experiments were not run side by side.
P2RY14: P2Y purinoceptor 14 (P2RY14, Homo sapiens, UniProt Q15391)
ADRA1B: Alpha-1B adrenergic receptor (ADRA1B, Homo sapiens, UniProt P35368)
Nuclear receptor subfamily 4 group A member 2: Nuclear receptor subfamily 4 group A member 2 (Homo sapiens, UniProt P43354)

Compound	target	observed	technique	measurement	value
O=C(O)c1cc(-c2ccc(-n3cc(CCO)nn3)cc2)c2ccc(-c3ccc(C(F)(F)F)cc3)cc2c1	P2RY14	ligand displacement in cells	flow cytometry	Ki	89 nM
Cc1cc(Oc2ncccc2CN2CCN(CCc3ccccc3)CC2)ccc1-c1c(C)c(=O)[nH]c(=O)n1C	ADRA1B	ligand displacement	radioligand	Ki	1660 nM
Nc1ncnc2c1ncn2[C@@H]1O[C@H](COP(=O)(O)OP(=O)(O)OP(=O)(O)O)[C@@H](O)[C@H]1O	P2X purinoceptor 7 (P2RX7, Homo sapiens, UniProt Q99572)	binding	SPR	Kd	224000 nM
O=C(O)c1cc(-c2ccc(-n3ccnn3)cc2)c2ccc(-c3ccc(C(F)(F)F)cc3)cc2c1	P2RY14	ligand displacement in cells	flow cytometry	Ki	14.2 nM
Cc1cc(Oc2ncccc2CN2CCN(c3ccccc3C#N)CC2)ccc1-c1c(C)c(=O)[nH]c(=O)n1C	ADRA1B	ligand displacement	radioligand	Ki	464 nM
O=C(O)c1cc(-c2ccc([C@H]3C[C@H]4C[C@@H]3CN4)cc2)c2ccc(-c3ccc(C(F)(F)F)cc3)cc2c1	P2RY14	ligand displacement	flow cytometry	Ki	1.81 nM
Cc1cc(Oc2ncccc2CN2CCN(c3cccc(F)c3)CC2)ccc1-c1c(C)c(=O)[nH]c(=O)n1C	ADRA1B	ligand displacement	radioligand	Ki	3020 nM
CCN(CC)CCCC(C)Nc1ccnc2cc(Cl)ccc12 (stereo not drawn)	Nuclear receptor subfamily 4 group A member 2	binding	ITC	Kd	6800 nM
Cc1cc(Oc2ncccc2CN2CCN(c3cccc(C)c3C)CC2)ccc1-c1c(C)c(=O)[nH]c(=O)n1C	ADRA1B	ligand displacement	radioligand	Ki	4420 nM
COC(=O)c1cn(C)c2ccc(-c3cccnc3)cc12	Nuclear receptor subfamily 4 group A member 2	binding	ITC	Kd	400 nM
O=c1c(O[C@@H]2O[C@H](CO)[C@H](O)[C@H](O)[C@H]2O)c(-c2ccc(O)c(O)c2)oc2cc(O)cc(O)c12	Sortase B (srtB, Staphylococcus aureus, UniProt Q2FZE3)	binding	SPR	Kd	198000 nM
CCCCCCCCC(=O)c1cc(O)c(O)c(O)c1	Nuclear receptor subfamily 4 group A member 2	binding	ITC	Kd	3400 nM
O=C(O)c1cc(-c2ccc(-n3cc(CCOP(=O)(O)O)nn3)cc2)c2ccc(-c3ccc(C(F)(F)F)cc3)cc2c1	P2RY14	ligand displacement in cells	flow cytometry	Ki	779 nM
COc1ccccc1N1CCN(Cc2cccnc2Oc2ccc(-c3c(C)c(=O)[nH]c(=O)n3C)c(C)c2)CC1	ADRA1B	ligand displacement	radioligand	Ki	1390 nM
CCC(=O)NS(=O)(=O)c1ccc(-c2c(-c3ccccc3)noc2C)cc1	Nuclear receptor subfamily 4 group A member 2	binding	ITC	Kd	1600 nM
